Only some compounds are listed: those with a hit (about 2.6% of all), similar ones and a draw of the others.
SR-BI DiI inh – inhibitors of mouse SR-BI mediated HDL lipid uptake. AID 488896. ldlA[mSR-BI] CHO cells, DiI-HDL uptake fluorescence, 3 h. inhibition, % at 12.5 µM. actives 0.96% (n = 320,000). Q61009;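 active means mean replicate inhibition of at least 70% and a set share of replicates each scoring 70 or more; inconclusive means meets just one of the two criteria; inactive means fails both criteria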;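 further: 0% = median of neutral control wells and 100% = median of positive control wells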
Target sequence (Q61009 whole entry, looked up): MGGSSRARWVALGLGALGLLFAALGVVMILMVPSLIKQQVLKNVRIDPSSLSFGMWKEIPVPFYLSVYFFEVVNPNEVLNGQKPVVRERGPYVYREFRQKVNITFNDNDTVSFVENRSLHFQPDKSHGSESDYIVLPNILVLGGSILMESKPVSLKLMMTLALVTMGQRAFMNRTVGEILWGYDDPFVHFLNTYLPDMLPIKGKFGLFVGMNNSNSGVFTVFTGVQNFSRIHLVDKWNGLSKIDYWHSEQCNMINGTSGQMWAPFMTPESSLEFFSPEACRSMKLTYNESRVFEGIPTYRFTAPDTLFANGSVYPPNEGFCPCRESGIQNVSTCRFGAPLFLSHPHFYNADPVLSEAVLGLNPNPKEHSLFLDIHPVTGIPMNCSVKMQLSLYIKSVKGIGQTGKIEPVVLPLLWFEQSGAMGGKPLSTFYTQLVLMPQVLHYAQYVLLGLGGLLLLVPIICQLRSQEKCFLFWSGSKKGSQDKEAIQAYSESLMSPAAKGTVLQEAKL
PvdQ inh – blocks Pseudomonas aeruginosa PvdQ acylase activity; purified PvdQ acylase, fluorescence plate reader; inhibition, % at 10 µM; actives 0.063% (n = 340,000); in the data active means inhibition above about 30%, passing the limit was not always enough; inconclusive means no clear call, values can overlap the other calls;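 further: 0% = vehicle neutral wells and 100% = reference inhibitor wells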
rRNA inh HTS – selective bacterial rRNA inhibition in E. coli; E. coli WT GFP vs humanized-ribosome RFP mutants, fluorescence, 24 h; active compounds read low; DMSO median 0, no signal -100; GFP signal change (wild-type ribosome), % (no concentration beside the values); actives 1.6% (n = 350,000); AID 720706;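 active means significant combined selectivity score with lowered wild-type GFP, culture density cut under 30%, mutant RFP and density less affected; inactive means any of these conditions unmet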
SR-BI DiI-HDL act – enhances SR-BI lipid uptake from DiI-HDL; CHO ldlA[mSR-BI] cells, DiI-HDL uptake fluorescence, 3 h; 100 = double the neutral-control signal; activation, % at 12.5 µM; actives 0.096% (n = 320,000); AID 504775;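 active means mean replicate activation of at least 60% and every replicate at or above 60%; inconclusive means mean or all-replicate condition met, but not both; inactive means mean below 60% and not all replicates reaching 60%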;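 further: 0% = median plate neutral-control signal and 100% = twice that signal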
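system = CHO ldlA[mSR-BI] cells, LDL receptor-null, SR-BI overexpressing | medium = Ham's F12 with 0.5% BSA, HEPES 25 mM, pH 7.4 | probe or stimulus = DiI-HDL 10 µg/mL | compound dosing = single-point compound dose | incubation = compound exposure 3 h, 37 °C | technique = DiI fluorescence, bottom read | read-out = cell-associated DiI fluorescence as measure of HDL uptake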
dFosB activator – mouse delta FosB homodimer activation | purified delta FosB, TAMRA-CDK5 oligo fluorescence polarization; percent of positive-control signal above neutral wells | actives 0.99% (n = 340,000) | P13346 | activation, % at 25 µM | AID 493131;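 active means mean activation above about 17%, with every replicate also reaching it, limit read from the data, passing the limit was not always enough; inconclusive means only one of the two conditions met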
XiGFP reactiv – X-chromosome reactivation activator | XiGFP mouse fibroblasts, % GFP-positive cells imaging, 3 d; cells co-treated with 5-aza-dC sensitizer; scaled so ellipticine positive control = 100% | activation, % at 7.58 µM | actives 0.055% (n = 360,000);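 active means mean normalized replicate activation at least 10% and every replicate at or above 10%; inconclusive means only one of the two criteria met; inactive means mean below 10% and not all replicates reach 10%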;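 further: 0% = median of on-plate neutral control wells and 100% = ellipticine 6 µM median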
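Material: SV40-immortalized XiGFP fibroblast cells, line 68-5-11 | Buffer or medium: DMEM containing 5-aza-dC | Dosing: One concentration, pinned | Times: 3 d treatment, 15 min room-temperature fixation | Controls: Ellipticine 6 µM positive control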
* = called active by the depositor; u = inconclusive; x = not tested or not shown.

SMILES	SR-BI DiI inh	PvdQ inh	rRNA inh HTS	SR-BI DiI-HDL act	dFosB activator	XiGFP reactiv
Cc1cccc2sc(NC(=O)C3CC3)nc12	5	-15	-9	-5	-1	0
NC(=O)C1CCN(C2=C(NS(=O)(=O)c3ccc(Br)cc3)C(=O)c3ccccc3C2=O)CC1	7	-10	-31*	-7	-4	0
Clc1ccc2c(NCCNC3CCCCC3)ccnc2c1	-26	7	10	26	45*	0
O=C(O)CCSc1nc2ccccc2n1-c1ccccc1	-18	-12	-24*	18	1	0
CC(C)=CCCC1(C)C=Cc2c(c(C)cc3c2[nH]c2cc(O)ccc23)O1 (stereo unspecified)	107*	-18	x	-107	-2	x
Cc1cccc(NC(=S)NNc2cccc(Cl)c2)c1	x	-1	-2	x	-3	0
O=C(CN1C2CCCC1CC(NC(=O)c1ccco1)C2)Nc1ccccc1C(F)(F)F (stereo unspecified)	8	-7	x	-8	-18	x
Cc1nn(-c2ccccc2)c(N2CCCC2)c1/C=N/NC(=S)Nc1cc(C(F)(F)F)ccc1Cl	86*	-13	x	-86	-10	x
CCOc1cc(C(=O)NC)cc(Br)c1OCc1ccccc1	18	-4	-4	-18	-13	0
O=S1(=O)N[C@H](Cc2ccccc2)COc2cccc(NCCO)c21	x	x	4	x	x	0
CN(C)C(=O)c1ccc(NC(=O)CSc2nc3ccccc3[nH]2)cc1	3	-1	-21*	-3	-1	0
COc1cc2sc3ccc(-c4ccc(CN5CCOCC5)cc4)cc3c(=O)c2cc1OC	71*	-10	-12	-71	-3	0
COc1c(OC(C)=O)ccc(/C=C/c2ccc3ccccc3n2)c1[N+](=O)[O-]	27	-8	-43*	-27	-8	x
COc1ccc(-c2csc(N(CC3CCCO3)C(=O)c3ccc(C)cc3)n2)cc1 (stereo unspecified)	77*	-3	x	-77	-4	x
Cc1cc(C(=O)CCl)c(C)n1CCc1ccccc1	x	x	11	x	x	0
O=C(O)CCNC(=O)c1cncc(Br)c1	-5	-12	3	5	4	x
O=[N+]([O-])c1ccc(Sc2n[nH]c(-c3ccncc3)n2)nc1	-9	13	4	9	-1	0
CN1C(=O)CSc2ccc(NC(=O)N3CCN(c4ccccc4)CC3)cc21	78*	3	1	-78	-9	0
Cc1ccc(O)c(CNc2cccc(C)n2)c1	-16	-8	-1	16	1	0
CCOC(=O)c1c(C)nc(C(Cl)(Cl)Cl)nc1N	-14	2	-37*	14	2	0
O=c1c2c([N+](=O)[O-])cc([N+](=O)[O-])cc2sn1-c1ccc(Br)cc1	79*	-5	x	-79	-5	x
CCOc1ccc(-n2c(=S)sc3c(=O)[nH]c(SCC(=O)N4CCC(C)CC4)nc32)cc1	16	4	-25*	-16	-4	x
Cc1cccc(C)c1Nc1ncnc2ccccc12	1	-16	-34*	-1	0	0
CC1=C(C)/C(=N\OS(=O)(=O)c2ccc(C)cc2)C=CC1=O	91*	22	x	-91	-4	7
C[C@@H]1CN([C@@H](C)CO)C(=O)c2cccc(NS(=O)(=O)c3cn(C)cn3)c2O[C@H]1CN(C)S(=O)(=O)c1ccc(Cl)cc1	x	x	-1	x	x	0
SMILES	SR-BI DiI inh	PvdQ inh	rRNA inh HTS	SR-BI DiI-HDL act	dFosB activator	XiGFP reactiv
O=c1[nH]c(/C=C/c2ccccc2Cl)c([N+](=O)[O-])c(=O)[nH]1	x	-9	-24	x	-2	0
Cc1cccc(CCNS(=O)(=O)c2ccc3c(c2)NC(=O)CS3)c1	-4	-2	-35*	4	-12	0
CCOC(=O)c1ccc(NC(=S)NCCc2ccc(OC)c(OC)c2)cc1	41	-12	-28*	-41	-4	0
C=CCn1c(=NC(=O)c2ccc(S(=O)(=O)N3CCc4ccccc4C3)cc2)sc2cc(S(N)(=O)=O)ccc21	27	-1	-2	-27	u	0
CC(=O)Nc1ccc(Nc2nc(C)c([N+](=O)[O-])c(Nc3ccccc3)n2)cc1	33	-6	x	-33	3	0
Cc1ccc(OCC(=O)NNC(=O)CSc2ncnc3sc(C)c(C)c23)cc1	-11	-9	14	11	15	0
COc1ccc(Nc2nc(N(C)c3ccccc3)nc(N)c2[N+](=O)[O-])cc1	-138	-9	-2	138*	-1	0
CC(=O)c1cccc(NC(=O)COC(=O)c2n[nH]c3ccccc23)c1	5	-15	-23*	-5	-12	0
O=C(NC1=NCCS1)c1sc2ccccc2c1Cl	-6	-14	-31*	6	-22	x
CC(C)(C)c1ccc(C(=O)NC(=S)N2CCCC2)cc1	-26	11	4	26	-8	0
C=CCn1c(SCC(=O)N(CC)C2CCS(=O)(=O)C2)nnc1-c1ccccc1 (stereo unspecified)	-73	2	6	73*	-2	0
CCN1C(=O)C(=Cc2cccc(OC)c2Oc2ccc([N+](=O)[O-])cc2[N+](=O)[O-])SC1=S	75*	-8	4	-75	-14	5
Cc1cc(C(=O)Nc2sc3c(c2C#N)CCC3)no1	2	-7	x	-2	-1	x
COc1ccc(/C=N/Nc2cn[nH]c(=O)c2Cl)cc1	7	-8	-1	-7	-6	0
Cc1cc(C)c(S(=O)(=O)N2CCN(C(=O)c3cc4ccccc4o3)CC2)c(C)c1	-12	16	-24	12	-1	0
CCOC(=O)c1c(C)[nH]c(C(=O)OCc2csc(CC(=O)Nc3ccccc3C)n2)c1C	81*	-8	0	-81	3	0
CCCCCc1cc(=O)oc2c(C(CCN3CCCCC3)c3ccc4c(c3)OCO4)c(OC)cc(OC)c12 (stereo unspecified)	3	8	-56	-3	u	0
Cc1ccc(NC(=S)N(CCCN2CCCC2)Cc2cccn2Cc2ccc(Cl)cc2)cc1C	13	-13	11	-13	32*	6
COc1ccccc1NC(=O)C(O)C(O)C(=O)Nc1ccccc1OC (stereo unspecified)	35	-11	x	-35	7	x

Compound activity (PubChem BioAssay)
